# According to ChEMBL document CHEMBL5661968, “Antitumor activity of ZSTK474, a new phosphatidylinositol 3-kinase inhibitor” (J Natl Cancer Inst, 2006):
# Active and inactive are the calls of the source. The rule behind the calls is not given here.
# Key:
# [1] = system: B16-F10; assay: Antitumor activity against mouse B16-F10 cells implanted in BDF1 mouse assessed as tumor size relative to control (T/C) at 100 mg/kg, iv administered on day 0,3 and 7 measured after 14 days; conditions: 336 h
# [2] = Growth inhibition of human HBC4 cells measured after 48 hrs by sulforhodamine B assay; format: functional
# In short: (§1)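 JFCR39 panel lines were grown in RPMI 1640 with 5% FBS, penicillin and streptomycin at 37 °C in 5% CO2. After 48 h of drug exposure, total cellular protein was measured by sulforhodamine B staining. GI50 was calculated by a previously described method.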
# [3] = Growth inhibition of human BSY1 cells measured after 48 hrs by sulforhodamine B assay; format: functional; conditions: BSY-1
# In short: as §1
# [4] = Growth inhibition of human HBC5 cells measured after 48 hrs by sulforhodamine B assay; format: functional
# In short: as §1
# [5] = system: MDA-MB-231; assay: Growth inhibition of human MDA-MB-231 cells measured after 48 hrs by sulforhodamine B assay; format: functional
# In short: as §1
# [6] = system: U-251; assay: Growth inhibition of human U-251 cells measured after 48 hrs by sulforhodamine B assay; format: functional
# In short: as §1
# [7] = system: SF-268; assay: Growth inhibition of human SF-268 cells measured after 48 hrs by sulforhodamine B assay; format: functional
# In short: as §1
# [8] = system: SF-295; assay: Growth inhibition of human SF-295 cells measured after 48 hrs by sulforhodamine B assay; format: functional
# In short: as §1
# [9] = system: SF-539; assay: Growth inhibition of human SF-539 cells measured after 48 hrs by sulforhodamine B assay; format: functional
# In short: as §1
# [10] = system: SNB-75; assay: Growth inhibition of human SNB-75 cells measured after 48 hrs by sulforhodamine B assay; format: functional
# In short: as §1
# [11] = system: SNB-78; assay: Growth inhibition of human SNB-78 cells measured after 48 hrs by sulforhodamine B assay; format: functional
# In short: as §1
# [12] = system: HCC 2998; assay: Growth inhibition of human HCC 2998 cells measured after 48 hrs by sulforhodamine B assay; format: functional
# In short: as §1
# [13] = system: KM12; assay: Growth inhibition of human KM12 cells measured after 48 hrs by sulforhodamine B assay; format: functional
# In short: as §1
# [14] = system: HT-29; assay: Growth inhibition of human HT-29 cells measured after 48 hrs by sulforhodamine B assay; format: functional
# In short: as §1
# [15] = system: HCT-15; assay: Growth inhibition of human HCT-15 cells measured after 48 hrs by sulforhodamine B assay; format: functional
# In short: as §1
# [16] = system: HCT-116; assay: Growth inhibition of human HCT-116 cells measured after 48 hrs by sulforhodamine B assay; format: functional
# In short: as §1
# [17] = system: NCI-H23; assay: Growth inhibition of human NCI-H23 cells measured after 48 hrs by sulforhodamine B assay; format: functional
# In short: as §1
# [18] = system: NCI-H226; assay: Growth inhibition of human NCI-H226 cells measured after 48 hrs by sulforhodamine B assay; format: functional
# In short: as §1
# [19] = system: NCI-H522; assay: Growth inhibition of human NCI-H522 cells measured after 48 hrs by sulforhodamine B assay; format: functional
# In short: as §1
# [20] = system: NCI-H460; assay: Growth inhibition of human NCI-H460 cells measured after 48 hrs by sulforhodamine B assay; format: functional
# In short: as §1
# [21] = system: A549; assay: Growth inhibition of human A549 cells measured after 48 hrs by sulforhodamine B assay; format: functional
# In short: as §1
# [22] = system: DMS-273; assay: Growth inhibition of human DMS-273 cells measured after 48 hrs by sulforhodamine B assay; format: functional
# In short: as §1
# [23] = system: DMS-114; assay: Growth inhibition of human DMS-114 cells measured after 48 hrs by sulforhodamine B assay; format: functional
# In short: as §1
# [24] = system: LOX IMVI; assay: Growth inhibition of human LOX IMVI cells measured after 48 hrs by sulforhodamine B assay; format: functional
# In short: as §1
# [25] = system: OVCAR-3; assay: Growth inhibition of human OVCAR-3 cells measured after 48 hrs by sulforhodamine B assay; format: functional
# In short: as §1
# [26] = system: OVCAR-4; assay: Growth inhibition of human OVCAR-4 cells measured after 48 hrs by sulforhodamine B assay; format: functional
# In short: as §1
# [27] = system: OVCAR-5; assay: Growth inhibition of human OVCAR-5 cells measured after 48 hrs by sulforhodamine B assay; format: functional
# In short: as §1
# [28] = system: OVCAR-8; assay: Growth inhibition of human OVCAR-8 cells measured after 48 hrs by sulforhodamine B assay; format: functional
# In short: as §1
# [29] = system: SK-OV-3; assay: Growth inhibition of human SK-OV-3 cells measured after 48 hrs by sulforhodamine B assay; format: functional
# In short: as §1
# [30] = system: RXF 631; assay: Growth inhibition of human RXF 631 cells measured after 48 hrs by sulforhodamine B assay; format: functional
# In short: as §1
# [31] = system: ACHN; assay: Growth inhibition of human ACHN cells measured after 48 hrs by sulforhodamine B assay; format: functional
# In short: as §1
# [32] = system: St-4; assay: Growth inhibition of human St-4 cells measured after 48 hrs by sulforhodamine B assay; format: functional
# In short: as §1
# [33] = system: MKN-1; assay: Growth inhibition of human MKN-1 cells measured after 48 hrs by sulforhodamine B assay; format: functional
# In short: as §1
# [34] = system: MKN-7; assay: Growth inhibition of human MKN-7 cells measured after 48 hrs by sulforhodamine B assay; format: functional
# In short: as §1
# [35] = system: MKN-28; assay: Growth inhibition of human MKN-28 cells measured after 48 hrs by sulforhodamine B assay; format: functional
# In short: as §1
# [36] = system: MKN-45; assay: Growth inhibition of human MKN-45 cells measured after 48 hrs by sulforhodamine B assay; format: functional
# In short: as §1
# [37] = system: MKN-74; assay: Growth inhibition of human MKN74 cells measured after 48 hrs by sulforhodamine B assay; format: functional
# In short: as §1
# [38] = system: DU-145; assay: Growth inhibition of human DU-145 cells measured after 48 hrs by sulforhodamine B assay; format: functional
# In short: as §1
# [39] = system: PC-3; assay: Growth inhibition of human PC-3 cells measured after 48 hrs by sulforhodamine B assay; format: functional
# In short: as §1
# [40] = Inhibition of PI3K in human A549 cell lysate preincubated with compound for 5 mins followed by [gamma-32p]-ATP addition measured after 20 mins by immunoprecipitation based liquid scintillation spectroscopic analysis; format: subcellular
# In short: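 PI3K immunoprecipitated with anti-p85 polyclonal antibody and protein G–agarose from A549 lysate (2–4 mg/mL protein), washed, suspended in buffer C (100 mM NaCl, 20 mM Tris pH 7.5) with 200 μg/mL phosphatidylinositol; compound preincubated 5 min at 25 °C; reaction started with [γ-32P]ATP (20 μM final) and 20 mM MgCl2, run 20 min at 25 °C; PI3P separated by TLC, counted by scintillation; activity as % of no-compound cpm.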
# [41] = Residual PI3K activity in human A549 cell lysate at 1 uM preincubated with compound for 5 mins followed by [gamma-32p]-ATP addition measured after 20 mins by immunoprecipitation based liquid scintillation spectroscopic analysis relative to control; conditions: A549, 25 min
# [42] = system: B16-F10; assay: Antitumor activity against mouse B16-F10 cells implanted in BDF1 mouse assessed as tumor size relative to control (T/C) at 12 mg/kg, iv administered on day 0 measured after 14 days; conditions: 336 h
# [43] = system: A549; assay: Irreversible inhibition of PI3K in human A549 cell lysate at 1 uM preincubated with compound for 5 mins followed by [gamma-32p]-ATP addition measured after 20 mins by immunoprecipitation based liquid scintillation spectroscopic analysis; format: subcellular; conditions: time 25.0 min
# In short: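 Class Ia PI3K was immunoprecipitated with anti-p85 antibody from A549 lysate and preincubated 5 min with compound at 1 μM. The mix was split: one aliquot washed four times (100 mM NaCl, 20 mM Tris pH 7.5), the other unwashed. Each aliquot was assayed with phosphatidylinositol 200 μg/mL, [γ-32P]ATP 20 μM final and MgCl2 20 mM final, 25 °C for 20 min. PI3P was separated by TLC, scraped and counted by scintillation, expressed as % of no-compound cpm.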
# [44] = system: B16-F10; assay: Antitumor activity against mouse B16-F10 cells implanted in BDF1 mouse assessed as tumor growth inhibition at 50 mg/kg, po administered on day 0,3 and 7 measured after 14 days; format: functional; conditions: B16-F10, 336 h, time 14 day, read-out: TGI
# In short: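 Male BDF1 mice given 5 × 10^5 B16F10 melanoma cells subcutaneously; dosing began 7 days after inoculation (day 0) in random groups of seven. Tumours were measured by calipers, with TV = (L × W²)/2 and RTV = TVn/TV0. T/C% on day 14 = 100 × mean RTV treated / mean RTV control. Body weight was also recorded.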
structure (smiles),measurement,setting,value
CCc1c2c(nc3ccc(OC(=O)N4CCC(N5CCCCC5)CC4)cc13)-c1cc3c(c(=O)n1C2)COC(=O)[C@]3(O)CC [IRINOTECAN],T/C at 100 mg/kg,[1],96%
O=c1cc(N2CCOCC2)oc2c(-c3ccccc3)cccc12 [LY-294002],GI50,[2],8.71 µM
same,GI50,[3],5.01 µM
same,GI50,[4],3.98 µM
same,GI50,[5],5.37 µM
same,GI50,[6],15.5 µM
same,GI50,[7],6.61 µM
same,GI50,[8],3.24 µM
same,GI50,[9],3.09 µM
same,GI50,[10],2.57 µM
same,GI50,[11],2.57 µM
same,GI50,[12],10.5 µM
same,GI50,[13],15.5 µM
same,GI50,[14],15.1 µM
same,GI50,[15],9.77 µM
same,GI50,[16],15.1 µM
same,GI50,[17],16.6 µM
same,GI50,[18],4.37 µM
same,GI50,[19],3.24 µM
same,GI50,[20],17 µM
same,GI50,[21],6.03 µM
same,GI50,[22],6.03 µM
same,GI50,[23],2.95 µM
same,GI50,[24],6.17 µM
same,GI50,[25],5.75 µM
same,GI50,[26],4.27 µM
same,GI50,[27],8.13 µM
same,GI50,[28],10 µM
same,GI50,[29],14.1 µM
same,GI50,[30],5.5 µM
same,GI50,[31],10 µM
same,GI50,[32],20.9 µM
same,GI50,[33],10.5 µM
same,GI50,[34],24 µM
same,GI50,[35],24.5 µM
same,GI50,[36],7.08 µM
same,GI50,[37],18.2 µM
same,GI50,[38],10 µM
same,GI50,[39],1.78 µM
same,IC50,[40],0.79 µM
same,"level, % of control at 1 µM",[41],44.6%
COc1cccc2c1C(=O)c1c(O)c3c(c(O)c1C2=O)C[C@@](O)(C(=O)CO)C[C@@H]3O[C@H]1C[C@H](N)[C@H](O)[C@H](C)O1 [DOXORUBICIN],T/C at 12 mg/kg,[42],24%
COC[C@H]1OC(=O)c2coc3c2[C@@]1(C)C1=C(C3=O)[C@@H]2CCC(=O)[C@@]2(C)C[C@H]1OC(C)=O [WORTMANNIN],IC50,[40],0.011 µM
same,inhibition,[43],Active
O=c1[nH]cc(F)c(=O)[nH]1 [FLUOROURACIL],inhibition in vivo at 50 mg/kg,[44],68.3%
